Data published in ChEMBL document CHEMBL5143677, “Small molecule NSAID derivatives for impairing powerhouse in cancer cells” (Bioorg Med Chem, 2022).
pIC50: −log10 of the molar value. The source made the active and inactive calls. No cut-off for these calls is given here.

Tests used:
MCF7 [1] = assay: Cytotoxicity against human MCF7 cells assessed as reduction in cell viability measured after 24 hrs by MTT assay; type: functional, cell-based; conditions: MCF7, 24 h
[2] = Cytotoxicity against human RPE-1 cells assessed as reduction in cell viability measured after 24 hrs by MTT assay; type: toxicity, cell-based; conditions: RPE-1 cells (TERT-RPE1)
MCF7 [3] = assay: Induction of mitochondrial outer membrane damage in human MCF7 cells assessed as increase in mitochondrial depolarization by measuring increase in green fluorescence measured after 24 hrs by JC1 dye based confocal microscopy; type: cell-based
Summary of the method: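 MCF7 cells treated 24 h, then incubated with JC1 (green monomer emission 525 nm, red aggregate 590 nm); confocal imaging, depolarization expressed as J-monomer:J-aggregate ratio versus non-treated control.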

MCF7 [4] = assay: Induction of apoptosis in human MCF7 cells assessed as reduction in Bcl-2 expression measured after 24 hrs by Western blot analysis; type: functional, cell-based
Summary of the method: (§1)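 MCF7 cells treated 24 h; whole-cell proteins separated by gel electrophoresis and Bcl-2 and caspase-3 detected by Western blot, compared with control cells.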

MCF7 [5] = assay: Induction of ROS generation in human MCF7 cells assessed as increase in green fluorescence measured after 24 hrs by H2DCFDA dye based confocal microscopy relative to control; type: functional
Summary of the method: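 After 24 h treatment, MCF7 cells stained with H2DCFDA, which reacts with sub-cellular ROS to give green fluorescent DCF; imaged by confocal microscopy; green signal expressed as fold over non-treated control cells.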

MCF7 [6] = assay: Induction of mitochondrial outer membrane damage in human MCF7 cells assessed as morphological changes by measuring elongated mitochondria at IC50 measured after 24 hrs by mitotracker red based confocal microscopy; type: cell-based
MCF7 [7] = assay: Induction of apoptosis in human MCF7 cells assessed as reduction in caspase-3 expression measured after 24 hrs by Western blot analysis; type: functional, cell-based; summary of the method: as §1
MCF7 [8] = assay: Induction of mitochondrial outer membrane damage in human MCF7 cells assessed as increase in mitochondrial depolarization by measuring reduction in red fluorescence measured after 24 hrs by TMRM dye based confocal microscopy; type: cell-based
Summary of the method: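 Mitochondrial damage probe: after 24 h exposure MCF7 cells loaded with TMRM, which stains undamaged mitochondria and is effluxed after damage; red fluorescence read by confocal microscopy against non-treated cells.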

MCF7 [9] = assay: Induction of mitochondrial outer membrane damage in human MCF7 cells assessed as morphological changes by measuring appearance of threadlike structure at IC50 measured after 24 hrs by mitotracker red based confocal microscopy; type: cell-based
MCF7 [10] = assay: Induction of apoptosis in human MCF7 cells assessed as increase in red fluorescence at IC50 measured after 24 hrs by propidium iodide staining based confocal laser scanning microscopy; type: functional, cell-based
Summary of the method: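 Following 24 h treatment, MCF7 cells incubated with propidium iodide, which binds DNA of apoptotic and necrotic cells; red fluorescence read by confocal microscopy against non-treated cells.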

MCF7 [11] = assay: Induction of mitochondrial outer membrane damage in human MCF7 cells assessed as morphological changes by measuring appearance of fragmented punctate structure at IC50 measured after 24 hrs by mitotracker red based confocal microscopy; type: cell-based
MCF7 [12] = assay: Induction of ROS generation in human MCF7 cells assessed as increase in red fluorescence at IC50 measured after 24 hrs by MitoSox dye based confocal microscopy; type: functional, cell-based
Summary of the method: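 MCF7 cells exposed 24 h, then stained with MitoSox, which gives red fluorescence with sub-cellular superoxide; signal compared with non-treated control cells by confocal microscopy.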

Compound	pIC50 (MCF7 [1])	IC50 at 24 h [2]	Activity (MCF7 [3])	Activity (MCF7 [4])	fold change (FC) (MCF7 [5])	Activity (MCF7 [6])	Activity (MCF7 [7])	Activity (MCF7 [8])	Activity (MCF7 [9])	Activity (MCF7 [10])	Activity (MCF7 [11])	Activity (MCF7 [12])
Cc1ccc([P+](CCCCCOC(=O)C(C)c2ccc(CC(C)C)cc2)(c2ccc(C)cc2)c2ccc(C)cc2)cc1 (stereo not drawn)	4.59	> 40 µM										
COc1ccc([P+](CCCCCOC(=O)C(C)c2ccc(CC(C)C)cc2)(c2ccc(OC)cc2)c2ccc(OC)cc2)cc1 (stereo not drawn)	4.49	> 40 µM										
COc1ccc2c(c1)c(CC(=O)O)c(C)n2C(=O)c1ccc(Cl)cc1 [INDOMETHACIN]	< 4.30	> 40 µM	Active	Active	2.4	Active	Active	Active	Active			
CC(C)Cc1ccc(C(C)C(=O)O)cc1 (stereo not drawn) [IBUPROFEN]	< 4.30	> 40 µM	Active		1.3	Active		Active	Active			
COc1ccc2c(c1)c(CC(=O)OCCCCC[P+](c1ccccc1)(c1ccccc1)c1ccccc1)c(C)n2C(=O)c1ccc(Cl)cc1	6.00	22 µM	Active	Active	2.4		Active	Active		Active	Active	Active
CC(C)Cc1ccc(C(C)C(=O)OCCCCC[P+](c2ccc(F)cc2)(c2ccc(F)cc2)c2ccc(F)cc2)cc1 (stereo not drawn)	< 4.30	35 µM										
COc1ccc2c(c1)c(CC(=O)OCCCCC[P+](c1ccc(C)cc1)(c1ccc(C)cc1)c1ccc(C)cc1)c(C)n2C(=O)c1ccc(Cl)cc1	5.24	10.2 µM										
CC(C)Cc1ccc(C(C)C(=O)OCCCCC[P+](c2ccccc2)(c2ccccc2)c2ccccc2)cc1 (stereo not drawn)	4.99	> 40 µM	Active	Active	3.2		Active	Active		Active	Active	Active
COc1ccc([P+](CCCCCOC(=O)Cc2c(C)n(C(=O)c3ccc(Cl)cc3)c3ccc(OC)cc23)(c2ccc(OC)cc2)c2ccc(OC)cc2)cc1	5.35	35.2 µM										
COc1ccc2c(c1)c(CC(=O)OCCCCC[P+](c1ccc(F)cc1)(c1ccc(F)cc1)c1ccc(F)cc1)c(C)n2C(=O)c1ccc(Cl)cc1	4.59	11.2 µM										
